Drawing on ChEMBL document CHEMBL3352630, “Sequestered fulvinol-related polyacetylenes in Peltodoris atromaculata” (J Nat Prod, 2014), this text covers IC50 for four compounds.

The test system of one assay is SK-MEL-28. Description: Growth inhibition of human SK-MEL-28 cells after 72 hrs by MTT assay. The class given is functional, cell-based. As to conditions: SK-MEL-28, 72 h. Summed up:
(§1)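 Human cancer cells (carcinoma: A549, MCF-7, PC-3; glioma: Hs683, U373; melanoma: SK-MEL-28) were cultured with the test compound for 72 h. Growth was read by MTT colorimetric assay, and the IC50 for in vitro growth inhibition is given in μM. Etoposide was run alongside as the reference agent.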
Background: Formazan colour is commonly taken as a measure of viable cells.

Assay [1] in a line: Growth inhibition of human PC3 cells after 72 hrs by MTT assay. The class given is functional, cell-based. The conditions noted are these: PC-3, 72 h. The method in brief: as §1
For the next assay, the system named is MCF7. Description: Growth inhibition of human MCF7 cells after 72 hrs by MTT assay. In kind it is functional, cell-based. The conditions noted are these: MCF7, 72 h. The method in brief:
as §1

For a further assay, the system named is A549. Briefly: Growth inhibition of human A549 cells after 72 hrs by MTT assay. In kind it is functional, cell-based. The conditions noted are these: A549, 72 h. Summed up:
as §1

Assay [2] is described as follows: Growth inhibition of human Hs683 cells after 72 hrs by MTT assay. As to conditions: Hs 683, 72 h. In kind it is functional, cell-based. Summed up: as §1
Assay [3] in a line: Growth inhibition of human U373 cells after 72 hrs by MTT assay. In kind it is functional, cell-based, U-373MG ATCC. The conditions noted are these: U373 MG. The method in brief:
as §1

The term IC50 denotes the point on the concentration scale where inhibition reaches its midpoint. Turning to `C#C[C@@H](O)/C=C/CCCCCCCCCCCCC/C=C\CCCC/C=C\CCCC/C=C\C/C=C\CCCCCC(O)/C=C/[C@H](O)C#C` (some centres undefined), the IC50 was determined as 3 µM in the assay on SK-MEL-28; 32 µM in assay [1]; 15 µM in the assay with MCF7; 31 µM in the assay with A549; 23 µM in assay [2]; 15 µM in assay [3].
`C#CC(=O)/C=C/CCCCCCCCC/C=C\CCCC/C=C\CCCC/C=C\CCCCCCCCCCCCC/C=C/C(=O)C#C`: the IC50 with SK-MEL-28 was over 100 µM; in assay [1], 86 µM; in the assay with MCF7, 82 µM; in the assay on A549, 37 µM; in assay [2] it was over 100 µM; in assay [3], over 100 µM.
For the compound `COc1cc([C@@H]2c3cc4c(cc3[C@@H](O[C@@H]3O[C@@H]5CO[C@@H](C)O[C@H]5[C@H](O)[C@H]3O)[C@H]3COC(=O)[C@H]23)OCO4)cc(OC)c1O` [ETOPOSIDE], the IC50 with SK-MEL-28 is 1 µM; in assay [1], 2 µM; with MCF7 it was 17 µM; with A549, 0.1 µM; in assay [2], 1 µM; in assay [3] it was 7 µM.
On to `C#C[C@@H](O)/C=C/CCCCCCCCC/C=C\CCCC/C=C\CCCC/C=C\CCCCCCCCCCCCC/C=C/[C@H](O)C#C`, for which the IC50 with SK-MEL-28 was 11 µM; in assay [1], 18 µM; with MCF7, 23 µM; in the assay with A549, 28 µM; in assay [2], 36 µM; in assay [3], 19 µM.
